Hits are enriched below; roughly 0.95% of the tested compounds scored in any of these assays.
CAL PDZ FP-1 – CAL PDZ peptide-binding inhibitors, primary screen, biochemical, fluorescence polarization, Cer-tagged CAL PDZ, HTS | purified CAL PDZ, TMR-peptide fluorescence polarization, 1 h | 330,000 tested, 0.02% active | AID 504414, 2011 | inhibition, % at 20 µM;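 active means highest replicate inhibition of at least 40%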;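 further: plate controls were DMSO neutral control wells for no effect and unlabeled competitor peptide control wells for full effect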
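Control set: unlabelled peptide and DMSO controls / Material: purified CerCALP PDZ construct / Timing: 1 h incubation at room temperature before polarization reading / Doses: 20 µM, one dose / Detection: fluorescence polarization (mP)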
PvdQ acylase – P. aeruginosa PvdQ acylase inhibitors, primary screen, biochemical, fluorescence, plate reader and imaging, single point; PvdQ acylase [Pseudomonas aeruginosa LESB58]; purified PvdQ acylase; inhibition, % at 10 µM; 340,000 tested, 0.063% active; AID 488965, 2010; in the data active means inhibition above about 30%, passing the limit was not always enough;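 further: 0% = vehicle neutral wells and 100% = reference inhibitor wells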
miR-122 sensor – miR-122 Renilla sensor signal increase in Huh7, primary screen, miR-122 inhibitor project, cell-based, single point, plate reader | Huh7 miR-122 Renilla luciferase sensor, 48 h; neutral wells = 0, positive control = 100 | activation (reporter increase), % at 12.5 µM | 340,000 tested, 0.3% active | AID 602342, 2012;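 active means mean replicate activation score at least 90 and every replicate individually at or above 90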;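 further: higher luciferase means less miR-122 activity so hits act as miR-122 inhibitors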
CAL PDZ FP-2 – untagged CAL PDZ binding inhibitors, primary screen, biochemical, fluorescence polarization, HTS; Golgi-associated PDZ and coiled-coil motif-containing protein (Homo sapiens), Q9HD26; purified CAL PDZ, TMR-peptide fluorescence polarization, 1 h; inhibition, % at 24.9 µM; 300,000 tested, 0.92% active;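 active means mean inhibition of at least 30% with at least half of replicates also reaching 30%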;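 further: 0% = DMSO neutral control and 100% = excess unlabeled competitor peptide PRC23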
* marks the source's active call; other numbers are inactive results; · = no result given; + = active, no number; [ ] = another dose, or the depositor's remark.

SMILES | CAL PDZ FP-1 | PvdQ acylase | miR-122 sensor | CAL PDZ FP-2
CCOc1cc(N2CCOCC2)c(OCC)cc1NC(=O)CN1CCCC1 | -1 | -11 | · | 94*
CC1CC(C)CN(CCCNS(=O)(=O)c2ccc3c(c2)CCN3C(=O)C2CC2)C1 (stereo not given) | -3 | -23 | 9 | 120*
O=C(/C=C/c1cc(Br)ccc1O)c1ccco1 | -1 | -2 | 195* | -7
CC(=O)Nc1ccc2nc(CN3CCC(CO)(CCc4ccccc4)CC3)ccc2c1 | -1 | -7 | 162* | -3
COCCOCC(O)CN1CCN(c2ccccc2)CC1 (stereo not given) | 0 | -18 | 8 | 32*
CCCOc1nc(C)cc(COC)c1C(N)=O | 1 | 1 | · | -4
C/C(=N\Nc1ccc(C(F)(F)F)cn1)c1ccc(S(=O)(=O)NCc2ccco2)cc1 | -3 | 22 | -12 | -2
O=C(Nc1ccncc1)c1cccc2ccccc12 | 0 | -7 | -18 | -4
Cc1ccc(S(=O)(=O)NC(CC(C)C)C(=O)N2CCOCCOCCOCC2)cc1 (stereo not given) | -2 | 7 | 1 | 0
COC(=O)c1ccc(OCc2nn[nH]n2)cc1 | -2 | -7 | 2 | 61*
Cc1ccccc1NC(=O)COC(=O)C1=COCCO1 | 2 | -6 | -13 | -3
CC#CC[N+](C)(CC#CC)CC(=O)c1ccccc1 | 1 | -8 | · | 58*
COCCNC(=O)C[C@H]1CC[C@@H]2[C@@H](COc3ccc(NC(=O)c4ccno4)cc3C(=O)N2C)O1 | · | · | -20[16.7 µM] | ·
COCCN(C(=O)c1ccco1)c1nnc(-c2ccc(F)cc2)s1 | -2 | -14 | 1 | 40*
COc1ccc(CCNc2ccc(C(CC(N)=O)NC(=O)Cc3ccc(Br)cc3)cc2[N+](=O)[O-])cc1 (stereo not given) | 0 | 6 | 0 | -2
COCC(=O)N(C)C[C@@H]1Oc2ncc(C#Cc3cccnc3)cc2C(=O)N([C@H](C)CO)C[C@H]1C | · | · | 113*[16.7 µM] | ·
COCCn1c(C)cc(C2=NNC(=Nc3ccccc3)SC2)c1C | -1 | -7 | -5 | +
COc1ccc(OC)c(Cc2nnc(CCC(=O)NCc3ccsc3)o2)c1 | 1 | -8 | · | ·
Cc1cc(=O)c(C(=O)O)nn1-c1cccc(C(F)(F)F)c1 | 0 | -4 | · | 73*
O=C(C1CCN(S(=O)(=O)c2cnc[nH]2)CC1)N1CCN(c2ccc([N+](=O)[O-])cc2)CC1 | -1 | -20 | -4 | 49*
COc1ccc(S(=O)(=O)N(C)C[C@H]2Oc3ccc(NC(=O)Nc4ccc(C(F)(F)F)cc4)cc3C(=O)N([C@H](C)CO)C[C@H]2C)cc1 | · | · | 136*[16.7 µM] | ·
CC(=O)c1sc(-c2ccc(Cl)cc2)cc1N | 0 | -4 | · | -4
CC(=O)Nc1ccc(NS(=O)(=O)c2ccc3ccccc3c2)cc1 | -1 | 11 | 105* | -1
CCn1cnc2sc(C(=O)Oc3cccc(C)c3)c(C)c2c1=O | 0 | -17 | -3 | 42*
O=c1ccc(-c2ccc(S(=O)(=O)NCc3cccc(Br)c3)s2)n[nH]1 | -2 | 3 | 5 | 1
SMILES | CAL PDZ FP-1 | PvdQ acylase | miR-122 sensor | CAL PDZ FP-2
CN(CC(=O)Nc1ccc(F)cc1)C(=O)c1cn(-c2ccccc2)nc1-c1cccs1 | -1 | -12 | 1 | 31*
C=CCn1c(O)c(/C=C2\C=NN=C2c2ccccc2)sc1=S | -1 | -22 | · | 52*
Cc1nc2oc3c(NCC4CCCO4)ncnc3c2c2c1COC(C)(C)C2 (stereo not given) | 1 | -4 | -3 | 0
c1cnc2ccc(-c3ccc4ncccc4c3)cc2c1 | · | 47* | · | 6
COc1ccc(-c2cn3cc(C)ccc3n2)cc1F | -7 | 59* | -4 | -1
COc1ccc(CCNC(=O)Cn2c(=O)n(-c3ccc(F)cc3F)c(=O)c3sccc32)cc1OC | · | -10 | 72 | 32*
CC(=O)N1c2c(cc(Br)cc2S(=O)(=O)NCc2ccccc2)CC1C (stereo not given) | -3 | -7 | 125* | ·
CCN1C(=O)/C(=C\N(C(C)=O)c2ccccc2)OC1=S | -1 | -3 | -11 | -4
CCn1ncc(Br)c1C(=O)Nc1ccc2c(c1)OCCO2 | 0 | 4 | · | 0
CCCn1c(=O)c(C(=O)NCCc2ccc(OC)c(OC)c2)c(O)c2ccccc21 | -1 | 9 | · | -7
CN(C(=O)c1cc(-c2ccc3c(c2)OCO3)on1)c1ccccc1 | -1 | 3 | · | 13
Cc1ccc(S(=O)(=O)N2CCC(C(=O)OCC(=O)Nc3cc(S(C)(=O)=O)ccc3Cl)CC2)cc1C | 6 | -20 | -6 | 40*
